The nature of data set [1]: Cytotoxicity against human HeLa cells after 24 hrs by CellTiter-Glo assay. It is filed as cell-based. Summed up: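 HeLa cells seeded at 20 000 cells/well in DMEM with 10% FCS and 1% penicillin/streptomycin, grown 16 h at 37 °C, 5% CO2. Medium renewed, then compound added in DMSO to final 0.5–32 μg/mL, triplicate series. After 24 h at 37 °C, plates equilibrated to room temperature and viability read by CellTiter-Glo luminescence.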
In general terms: In ATP-based viability assays light output follows the ATP content of the culture.

Data set [2] relates to Staphylococcus aureus. The data set is described as follows: Antibacterial activity against methicillin-resistant Staphylococcus aureus ATCC 33592 after overnight incubation by broth microdilution assay in presence of 4 ug/ml meropenem. The format is functional. Summed up:
(§1)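 Resensitization screen: compound from a 5 mg/mL DMSO stock, 2-fold serially diluted in MHB from 32 μg/mL final. Antibiotic was held at its CLSI-susceptible level: amoxicillin/clavulanic acid 4/2 μg/mL, cefazolin 8 μg/mL, meropenem 4 μg/mL. Final MRSA inoculum OD600 0.001, overnight at 37 °C with shaking. MRC was the concentration giving no visible overnight growth.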
(Dilution methods test growth across graded concentrations, often in twofold steps.)

In data set [3] the test system is Staphylococcus aureus. In words: Antibacterial activity against methicillin-resistant Staphylococcus aureus ATCC BAA-44 after overnight incubation by broth microdilution assay in presence of 8 ug/ml cefazolin. The format is functional. Summed up: as §1
The test system of data set [4] is Staphylococcus aureus. In words: Antibacterial activity against methicillin-resistant Staphylococcus aureus ATCC BAA-44 after overnight incubation by broth microdilution assay in presence of 4 ug/ml amoxicillin and 2 ug/ml clavulanic acid. It is filed as functional. The procedure, abridged:
as §1

In data set [5] the test system is Staphylococcus aureus. The data set is described as follows: Antibacterial activity against methicillin-resistant Staphylococcus aureus ATCC BAA-44 after 18 hrs by checkerboard test in presence of amoxicillin/clavulanic acid. The format is functional. The procedure, abridged:
(§2)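 Checkerboard synergy test in MHB, plates in duplicate. Compound was 2-fold diluted across the rows (8 to 0.016 μg/mL). […] Final inoculum OD600 0.001, 37 °C with shaking, 18 h. FICI was taken as FICA + FICB, each the MIC in combination over the MIC alone.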

Data set [6] has as its system Staphylococcus aureus. In words: Antibacterial activity against methicillin-resistant Staphylococcus aureus ATCC BAA-44 after 18 hrs by checkerboard test in presence of cefazolin. It is filed as functional. The procedure, abridged:
as §2

Data set [7] can be described thus: Ratio of hemolytic activity in human RBC to antibacterial activity against methicillin-resistant Staphylococcus aureus ATCC BAA-44 in presence of 4 ug/ml amoxicillin and 2 ug/ml clavulanic acid.
In data set [8] the test system is Staphylococcus aureus. The data set is described as follows: Antibacterial activity against methicillin-sensitive Staphylococcus aureus ATCC 25923 after 18 hrs by broth microdilution assay. It is filed as functional. Conditions: ATCC 25923, 18 h. The procedure, abridged:
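CLSI broth microdilution in Mueller–Hinton broth. Day culture (OD600 0.15–0.4) diluted to OD600 0.002, then 2-fold on addition to wells, giving a final inoculum of OD600 0.001.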

For data set [9], the system named is Staphylococcus aureus. The data set is described as follows: Antibacterial activity against methicillin-resistant Staphylococcus aureus ATCC 33592 after 18 hrs by checkerboard test in presence of meropenem. The format is functional. Summed up:
as §2

For data set [10], the system named is Staphylococcus aureus. The data set is described as follows: Antibacterial activity against methicillin-resistant Staphylococcus aureus ATCC 33592 after 18 hrs by broth microdilution assay. The following applies: ATCC 33592, 18 h. It is filed as functional. The procedure, abridged: (§3)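 Day culture (OD600 0.15–0.4) diluted to OD600 0.002, then 2-fold on plating for a final inoculum of OD600 0.001. Plates were incubated at 37 °C with shaking for 18 h before reading growth.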

A short description of data set [11]: Hemolytic activity in human RBC at 64 ug/ml after 1 hr relative to control. It is filed as ADME, cell-based, Erythrocyte. Conditions: red blood cells, read-out: Activity. The procedure, abridged: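 Freshly drawn heparinized human blood centrifuged; RBCs washed three times in D-PBS and diluted to 1% of original pellet volume. Compound in DMSO added to final 64, 16 and 4 μg/mL. Incubated at 37 °C for 1 h with shaking, then centrifuged; supernatant hemoglobin read at 415 nm. Percent hemolysis taken against 1% Triton X-100 (100%) with DMSO as negative control. Triplicate; run within 3 h of the draw.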

Data set [12] concerns Staphylococcus aureus. The data set is described as follows: Antibacterial activity against methicillin-resistant Staphylococcus aureus ATCC BAA-44 after 18 hrs by broth microdilution assay. The following applies: ATCC BAA-44, 18 h. The format is functional. The procedure, abridged:
as §3

Data set [13] in a line: Ratio of hemolytic activity in human RBC to antibacterial activity against methicillin-resistant Staphylococcus aureus ATCC BAA-44 in presence of 8 ug/ml cefazolin.
Data set [14] in a line: Ratio of hemolytic activity in human RBC to antibacterial activity against methicillin-resistant Staphylococcus aureus ATCC 33592 in presence of 4 ug/ml meropenem.

The structures appear in SMILES notation. Converted amounts (≈) assume the structure as drawn.

For orientation: GI50 means the concentration that inhibits growth by half. A low value points to more potent growth inhibition. One may read the MIC as the smallest concentration in the dilution series that meets the test's criterion for growth inhibition. A high value points to a less susceptible organism.

In turn, `C=C1CCC[C@@H]2Nc3ccc(Cl)cc3[C@]12CCNS(=O)(=O)c1ccc(Cl)cc1` had a GI50 at 24 h in [1] of 35 µg/mL (≈ 80 µM). Further, the figures for the MRC in the data set on Staphylococcus aureus [2], in the data set on Staphylococcus aureus [3] and in the data set with Staphylococcus aureus [4] were 8 µg/mL, 4 µg/mL and 8 µg/mL, respectively.
With `C=C1CCC[C@@H]2Nc3c(F)cc(Br)cc3[C@]12CCN`, halving of growth in data set [1] (GI50 at 24 h) required 16.2 µg/mL (≈ 49.8 µM). Moreover, the values for the MRC with Staphylococcus aureus [2], in the data set with Staphylococcus aureus [3] and with Staphylococcus aureus [4] were 16 µg/mL, 32 µg/mL and >32 µg/mL, respectively.
With `C=C1CCC[C@@H]2Nc3c(F)cc(Br)cc3[C@]12CCNS(=O)(=O)c1ccc(OC)cc1`, it took 49 µg/mL (≈ 98.9 µM) to inhibit growth in data set [1] by half (GI50 at 24 h). The MRC came out at 8 µg/mL in the data set on Staphylococcus aureus [2], 4 µg/mL with Staphylococcus aureus [3] and 8 µg/mL with Staphylococcus aureus [4].
Take `C=C1CCC[C@@H]2Nc3c(F)cc(Br)cc3[C@]12CCNS(=O)(=O)c1ccc(Br)cc1`: the “fractional inhibitory concentration index (FICI)” value in the data set on Staphylococcus aureus [5] came to 0.0315; in the data set on Staphylococcus aureus [6], 0.0156; in the data set with Staphylococcus aureus [9], 0.0315. The GI50 at 24 h in [1] turned out to be 22 µg/mL (≈ 40.4 µM). The Ratio in data set [7], in [13] and in [14] was 64 each time. The MIC with Staphylococcus aureus [8], against Staphylococcus aureus [10] and against Staphylococcus aureus [12] was > 64 µg/mL each time. Moreover, the hemolysis at 1 h, 64 ug/ml in data set [11] is < 2%. In addition, the MRC in the data set on Staphylococcus aureus [2], in the data set on Staphylococcus aureus [3] and with Staphylococcus aureus [4] was 1 µg/mL in each case.
`C=C1CCC[C@@H]2Nc3c(F)cc(Br)cc3[C@]12CCNS(=O)(=O)c1ccc(NC(C)=O)cc1`: the GI50 at 24 h in data set [1] was 32 µg/mL (≈ 61.3 µM). The MRC is 16 µg/mL with Staphylococcus aureus [2], 32 µg/mL in the data set with Staphylococcus aureus [3] and 32 µg/mL in the data set on Staphylococcus aureus [4].
In data set [1], `C=C1CCC[C@@H]2Nc3c(F)cc(Br)cc3[C@]12CCNS(=O)(=O)c1ccc(C#N)cc1` came in with a GI50 at 24 h of 17 µg/mL (≈ 34.7 µM). Besides, the values for the MRC in the data set with Staphylococcus aureus [2], in the data set on Staphylococcus aureus [3] and with Staphylococcus aureus [4] were 4 µg/mL, 4 µg/mL and 8 µg/mL, respectively.
`C=C1CCC[C@@H]2Nc3c(F)cc(Br)cc3[C@]12CCNS(=O)(=O)c1ccc(C(F)(F)F)cc1` returned a GI50 at 24 h in [1] of 8.7 µg/mL (≈ 16.3 µM). Moreover, the MRC in the data set on Staphylococcus aureus [2], with Staphylococcus aureus [3] and in the data set with Staphylococcus aureus [4] was 4 µg/mL in each case.

For the origin of these results see ChEMBL document CHEMBL3259770, “Structure-activity relationship studies of the tricyclic indoline resistance-modifying agent” (J Med Chem, 2014).
